Experimental data pooled from the literature.
Each line is one published result; the experiments were not run side by side.
Target: Serine/threonine-protein kinase N2 (PKN2, Homo sapiens, UniProt Q16513)

For Cc1cc(C)c(-n2ccn3nc(-c4cccnc4)cc23)cc1NC(=O)c1cc(C#N)cc(S(F)(F)(F)(F)F)c1, the remaining binding was 100% (cell-free assay, competition with immobilised ligand; 0.1 µM).
For CNC(=O)c1cc(Oc2ccc(NC(=O)Nc3ccc(Cl)c(C(F)(F)F)c3)cc2)ccn1, the inhibition was 10% (enzyme activity, inhibitor; 0.3 µM).
c1cnn2ncc(-c3ccnc(N4CCC45COC5)n3)c2c1 has a remaining binding of 89% (binding; 1 µM).
O=C(Nc1cccnn1)N1CCC(=Cc2cccc(Oc3ccc(C(F)(F)F)cn3)c2)CC1 has a remaining binding of 100% (cell-free assay, competition with immobilised ligand; 1 µM).
For O=S(=O)(c1cccc2cnccc12)N1CCCNCC1, the remaining signal was 103% (cell-free assay; 0.5 µM).
With CC(C)(C)c1nc(-c2cccc(NS(=O)(=O)c3c(F)cccc3F)c2F)c(-c2ccnc(N)n2)s1 the remaining activity was 78% (enzyme activity, inhibitor, radiometric; 1 µM).
Cc1ccc(Nc2nccc(N(C)c3ccc4c(C)n(C)nc4c3)n2)cc1S(N)(=O)=O gave an inhibition of 34% (enzyme activity, inhibitor; 10 µM).
FC(F)c1nc2ccccc2n1-c1nc(N2CCOCC2)nc(N2CCOCC2)n1 gave a remaining activity of 82% (enzyme activity, inhibitor; 10 µM).
For CN(c1ncccc1CNc1nc(Nc2ccc3c(c2)CC(=O)N3)ncc1C(F)(F)F)S(C)(=O)=O, the inhibition was 47% (enzyme activity, inhibitor; 1 µM).
The remaining binding of O=c1nc(-c2ccccn2)sc2ccccc12 is reported as 100% (binding, competition with immobilised ligand; 1 µM).
CCCOc1ccc(OC)c(F)c1C(=O)c1ccc(C(=O)N[C@@H]2CNC[C@H]2NC(=O)c2ccc3[nH]ncc3c2)cc1 has a remaining activity of 53% (enzyme activity, inhibitor; 0.1 µM).
CC(C)(O)[C@H]1CC[C@H](Nc2ccc3ncc(-c4cccc(C(F)(F)F)c4)n3n2)CC1 has a remaining activity of 95.9% (enzyme activity, inhibitor; 1 µM).
COc1cc(Nc2cnc(C#N)c(O[C@H](C)CN(C)C)n2)ncc1-c1cnn(C)c1 has a remaining activity of 87% (enzyme activity, inhibitor, radiometric; 1 µM).
CNC(=O)Nc1ccc2c(c1)CC[C@@]21OC(=O)N(CC(=O)N(Cc2ccc(F)cc2)[C@@H](C)C(F)(F)F)C1=O gave a remaining binding of 97% (cell-free assay, competition with immobilised ligand; 1 µM).
With O=C(Nc1cnn(-c2csc(C(=O)NC3COC3)c2)c1)Nc1c(F)cccc1Cl the remaining activity was 105% (enzyme activity, inhibitor; 5 µM).
The remaining binding of CCCCN(CCCC)C(=O)CN1C[C@H](c2cc(OC)c3c(c2)OCO3)[C@@H](C(=O)O)[C@@H]1CC(C)(C)CCC is reported as 100% (cell-free assay, competition with immobilised ligand; 1 µM).
The ΔTm of Cn1c2c(c3ccc(Cl)c(Cl)c31)C(C#N)C1(CCCC1)NC2=O (centres unmarked) is reported as 0 °C (thermal stability, DSF; 10 µM).
For CN1CC(Oc2cnc(C#N)cc2-c2ccn3nc(NC(=O)C4CC4)cc3c2)C1, the inhibition was 15% (enzyme activity, inhibitor; 1 µM).
The remaining signal of N#CCCc1ccc2c(c1)-c1[nH]c3ccc([N+](=O)[O-])cc3c1CC(=O)N2 is reported as 77.9% (cell-free assay; 0.5 µM).
For Cc1nc(Cc2cccc(C(F)(F)F)c2)sc1-c1ccc(C(N)=O)nc1, the remaining binding was 91% (cell-free assay, competition with immobilised ligand; 1 µM).
